According to ChEMBL document CHEMBL1137824, “Centrally acting and metabolically stable thyrotropin-releasing hormone analogues by replacement of histidine with substituted pyridinium” (J Med Chem, 2004):

Assays:
[1] = Capacity factor of compound was determined by immobilized artificial membrane chromatography; format: ADME
Method in brief: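 Immobilized artificial membrane HPLC, isocratic 10 mM ammonium acetate pH 5.4 at 1.0 mL/min, detection by ESI-MS (pyridinium salts) or APCI-MS (dihydropyridine prodrugs). k'IAM = (tR compound − tR citric acid)/tR citric acid, citric acid serving as void marker.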

[2] = Partition coefficient (logP); format: physicochemical; conditions: octanol/water
Mus musculus [3] = assay: Sleeping time of mice was determined after intravenous administration of compound at 15 umol/kg of Body Weight; format: functional
Method in brief: (§1)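 Swiss Webster mice (30 ± 2 g), 8–16 per group; 15 µmol/kg compound iv via tail vein in degassed saline, vehicle controls 1.5 mL/kg. Sodium pentobarbital 60 mg/kg ip after 10 min; sleeping time timed from loss to regain of righting reflex.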

[4] = biological target: T1, Thyrotropin-releasing hormone receptor (Rattus norvegicus, UniProt Q01717); assay: Inhibition of [3H][3-Me-His2]-TRH binding to thyrotropin releasing hormone receptor of rat forebrain
T1 sequence (Q01717 whole entry): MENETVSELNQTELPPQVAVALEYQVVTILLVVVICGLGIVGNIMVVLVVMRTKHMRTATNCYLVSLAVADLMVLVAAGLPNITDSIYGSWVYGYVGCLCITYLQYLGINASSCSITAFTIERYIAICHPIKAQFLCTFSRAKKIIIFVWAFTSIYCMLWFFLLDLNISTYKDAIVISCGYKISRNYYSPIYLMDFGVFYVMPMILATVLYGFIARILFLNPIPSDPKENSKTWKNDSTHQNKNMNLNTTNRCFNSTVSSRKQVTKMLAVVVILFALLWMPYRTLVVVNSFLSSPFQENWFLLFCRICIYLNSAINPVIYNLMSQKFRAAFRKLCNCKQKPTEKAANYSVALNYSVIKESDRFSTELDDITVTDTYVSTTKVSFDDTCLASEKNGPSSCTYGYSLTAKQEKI
Method in brief: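 Rat forebrain membrane suspension in 20 mM phosphate pH 7.4, incubated 180 min at 4 °C with 2 nM [3H][3-Me-His2]TRH and varying test concentrations. Nonspecific binding defined with 10 µM TRH; Ki reported.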

Rattus norvegicus = assay: Maximal changes in rat hippocampal acetylcholine concentration after administration of compound through a microdialysis probe; format: functional, Hippocampus
Method in brief: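 Male Sprague–Dawley rats (250–300 g), guide cannula in ventral hippocampus, probe (4 mm polycarbonate) inserted after 7 days. Perfused with artificial CSF plus 2 µM neostigmine at 2 µL/min; baseline is mean of three 20-min fractions. Compound perfused at 1 nmol/µL through probe; maximal ACh change expressed as % of baseline.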

[5] = Half-life of compound in rat brain homogenate was determined; format: ADME, tissue-based
Method in brief: (§2)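 About 100 nmol compound per 1 mL rat plasma or 20% rat brain homogenate (0.1 M phosphate, pH 7.4), shaken at 37 °C. Aliquots taken at 2–90 min and quenched in ice-cold 5% acetic acid/acetonitrile, then centrifuged. Loss of compound followed by HPLC against standards in heat-denatured matrix; t1/2 from the decline.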

[6] = Half-life of compound in rat plasma was determined; format: ADME, cell-free; method in brief: as §2
Mus musculus [7] = assay: Sleeping time of mice was determined after intravenous administration of compound at 15 umol/kg of body weight; format: functional; method in brief: as §1
Mus musculus [8] = assay: Sleeping time decrease in mice was determined after intravenous administration of compound at 1 umol/kg of body weight; format: functional
Mus musculus [9] = assay: Sleeping time decrease in mice was determined after intravenous administration of compound at 5 umol/kg of body weight; format: functional
Method in brief: (§3)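 Swiss Webster mice (30 ± 2 g), 8–16 per group, given compound iv via tail vein in degassed saline; controls received saline 1.5 mL/kg. Sodium pentobarbital 60 mg/kg ip 10 min later; sleeping time from loss to regain of righting reflex; decrease versus saline control, mean ± SEM.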

Mus musculus [10] = assay: Sleeping time decrease in mice was determined after intravenous administration of compound at 15 umol/kg of body weight; format: functional; method in brief: as §3
Mus musculus [11] = assay: Sleeping time decrease in mice was determined after intravenous administration of compound at 50 umol/kg of body weight; format: functional; method in brief: as §3
Mus musculus [12] = assay: Sleeping time decrease in mice was determined after intravenous administration of compound at 0.5 umol/kg of body weight; format: functional; method in brief: as §3

Row | SMILES | K''IAM [1] | logP [2] | Sleeping time (Mus musculus [3]) [min] | Ki [4] [µM] | Maximal change (Rattus norvegicus) [%] | half-life [5] [min] | half-life [6] [min] | Sleeping time (Mus musculus [7]) [min] | Sleeping time (Mus musculus [8]) [min] | Sleeping time (Mus musculus [9]) [min] | Sleeping time (Mus musculus [10]) [min] | Sleeping time (Mus musculus [11]) [min] | Sleeping time (Mus musculus [12]) [min]
1 | NC(=O)C1=CN(CCC(NC(=O)[C@@H]2CCC(=O)N2)C(=O)N2CCC[C@H]2C(N)=O)C=CC1 (stereo partly specified) | 0.8 | -2.84 | 44.7 | – | – | – | – | – | – | – | – | – | –
2 | NC(=O)C1=CN(CCCCC(NC(=O)[C@@H]2CCC(=O)N2)C(=O)N2CCC[C@H]2C(N)=O)C=CC1 (stereo partly specified) | 2.3 | -1.94 | 48.8 | – | – | – | – | – | – | – | – | – | –
3 | NC(=O)c1ccc[n+](CCC[C@H](NC(=O)[C@@H]2CCC(=O)N2)C(=O)N2CCC[C@H]2C(N)=O)c1 | 0.49 | -1.74 | – | > 10 | 145 | – | – | – | – | – | – | – | –
4 | NC(=O)[C@@H]1CCCN1C(=O)[C@H](Cc1cnc[nH]1)NC(=O)[C@@H]1CCC(=O)N1 [PROTIRELIN] | 0.51 | -1.74 | 26 | 0.0423 | 394 | 16 | 11 | – | – | – | – | – | –
5 | NC(=O)C1=CN(CCC[C@H](NC(=O)[C@@H]2CCC(=O)N2)C(=O)N2CCC[C@H]2C(N)=O)C=CC1 | 1.47 | -2.39 | 58.1 | – | – | – | – | – | – | – | – | – | –
6 | NC(=O)c1ccc[n+](C[C@H](NC(=O)[C@@H]2CCC(=O)N2)C(=O)N2CCC[C@H]2C(N)=O)c1.O=C([O-])C(F)(F)F | 0.3 | -2.64 | 75.9 | > 10 | 279 | – | – | – | – | – | – | – | –
7 | NC(=O)c1ccc[n+](CCCC[C@H](NC(=O)[C@@H]2CCC(=O)N2)C(=O)N2CCC[C@H]2C(N)=O)c1 | 0.6 | -1.29 | – | > 10 | 242 | – | – | – | – | – | – | – | –
8 | NC(=O)c1ccc[n+](CC[C@H](NC(=O)[C@@H]2CCC(=O)N2)C(=O)N2CCC[C@H]2C(N)=O)c1 | 0.42 | -2.18 | – | > 10 | 216 | – | – | – | – | – | – | – | –
9 | NC(=O)C1=CN(C[C@H](NC(=O)[C@@H]2CCC(=O)N2)C(=O)N2CCC[C@H]2C(N)=O)C=CC1 | 0.55 | -3.29 | – | – | – | – | – | 19.4 | 5.4 | 14.1 | 23.2 | 24.2 | 2.8
